The EC50 is the concentration that produces a half-maximal response. Low readings indicate an effect from little substance, high ones a need for much substance. The term IC50 denotes the concentration that inhibits the measured activity by half.

One test deals with MT4. Put plainly: Compound was evaluated for effective concentration required to achieve 50% protection of MT-4 cells against cytopathic effect of HIV-1. The note with it: Homo sapiens. The class given is functional, cell-based. (In general: Protection from cytopathic effect is a common read-out in antiviral testing.)
Compound `Cc1c(O)nc(O)nc1Sc1ccccc1` came in with an EC50 greater than 250 µM.

Another test deals with Human immunodeficiency virus type 1 reverse transcriptase (Human immunodeficiency virus 1, UniProt Q72547). Put plainly: Inhibitory activity against HIV-1 Reverse transcriptase.
Settings: not given
In outline: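 Cell-free HIV-1 reverse transcriptase inhibition assay, with TIBO and BI-RG-587 run as reference inhibitors. IC50 is the inhibitor concentration giving 50% enzyme inhibition, taken as the mean of at least two independent assays.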
`CCOCn1c2c(c(=O)[nH]c1=O)CNc1ccccc1S2`: the IC50 turned out to be 50.2 µM. That is a double-digit micromolar value.

The compound `O=c1[nH]c(=O)n(COCCO)c2c1C(c1ccccc1)Nc1ccccc1S2` (configuration not stated) yielded an IC50 greater than 100 µM.

Consider `CC(=O)OCCOCn1c2c(c(=O)[nH]c1=O)CNc1ccccc1S2`, for which the IC50 was 11.5 µM.

Consider `O=c1[nH]c(=O)n(COCCO)c2c1C(c1ccc([N+](=O)[O-])cc1)Nc1ccccc1S2` (configuration not stated), for which the 50% inhibitory concentration (IC50) was greater than 100 µM.

In the case of `CC(=O)OCCOCn1c2c(c(=O)[nH]c1=O)C(c1ccccc1)Nc1ccccc1S2` (configuration not stated), the IC50 was greater than 100 µM.

In turn, `CC(=O)OCCOCn1c2c(c(=O)[nH]c1=O)CN(C)c1ccccc1S2` registered an IC50 of 14.7 µM.

Turning to `CC(=O)OCCOCn1c2c(c(=O)[nH]c1=O)C(=O)Nc1ccccc1S2`, the IC50 is greater than 100 µM.

`CC(=O)OCCOCn1c2c(c(=O)n(C)c1=O)CNc1ccccc1S2` yielded a half-inhibitory concentration (IC50) greater than 100 µM.

As for `CCOCCOCn1c2c(c(=O)[nH]c1=O)CNc1ccccc1S2`, half-maximal inhibition (IC50) required 0.64 µM.

Compound `O=c1[nH]c(=O)n(COCCO)c2c1CNc1ccccc1S2` displayed a half-inhibitory concentration (IC50) greater than 100 µM.

Compound `O=c1[nH]c2c(c(=O)[nH]1)CNc1ccccc1S2` [PYRIMIDOBENZOTHIAZEPINE] yielded an IC50 greater than 100 µM.

Values taken from ChEMBL document CHEMBL1128395, “Design and synthesis of novel inhibitors of HIV-1 reverse transcriptase” (J Med Chem, 1995).
